Experimental data published in ChEMBL document CHEMBL4118180, “Design, synthesis and evaluation of photoactivatable derivatives of microtubule (MT)-active [1,2,4]triazolo[1,5-a]pyrimidines” (Bioorg Med Chem Lett, 2018).
Activity calls are given as the source filed them. The calls are words filed in the database; no cut-off is given here.

Columns and labels:
Assay type in all cases: cell-based
Settings in all cases: Homo sapiens
[1] = tested on: HEK293; assay: Induction of microtubule disruption in HEK293 cells assessed as total alpha tubulin levels at 10 uM after 4 hrs by ELISA relative to control
Summary of the method: (§1)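 HEK-293 cells were exposed to the test compound at 1 or 10 μM for 4 h. Acetylated α-tubulin and total α-tubulin were then measured by ELISA in cell lysates. Levels are expressed relative to vehicle-treated control cells, as the average and SD of triplicate assays. Significance was tested by one-way ANOVA with Dunnett's post-hoc test. Changes in α-tubulin below 15% are treated as assay-to-assay variability.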

[2] = tested on: HEK293; assay: Induction of microtubule stabilization in HEK293 cells assessed as increase in acetylated alpha tubulin levels at 1 uM after 4 hrs by ELISA relative to control; summary of the method: as §1
[3] = tested on: HEK293; assay: Induction of microtubule stabilization in HEK293 cells assessed as increase in acetylated alpha tubulin levels at 10 uM after 4 hrs by ELISA relative to control; summary of the method: as §1
[4] = tested on: HEK293; assay: Induction of microtubule disruption in HEK293 cells assessed as total alpha tubulin levels at 1 uM after 4 hrs by ELISA relative to control; summary of the method: as §1
[5] = tested on: HEK293; assay: Induction of microtubule disruption in HEK293 cells assessed as total alpha tubulin levels after 4 hrs by ELISA relative to control
Summary of the method: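 Total α-tubulin was measured by ELISA in lysates of HEK-293 cells after 4 h incubation with the test compound. Levels are expressed relative to vehicle-treated control cells. Significance was assessed by one-way ANOVA with Dunnett's post-hoc analysis.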

Row | Compound | fold change (FC) [1] | fold change (FC) [2] | fold change (FC) [3] | fold change (FC) [4] | Activity [2] | Activity [3] | Activity [5]
1 | CC1(CNc2c(-c3c(F)cc(F)cc3F)c(Cl)nc3ncnn23)N=N1 | 1.03 | 1.56 | 3.42 | 1.08 | – | – | –
2 | C[C@H](Nc1c(-c2c(F)cc(OCCCNC(=O)c3ccc(C4(C(F)(F)F)N=N4)cc3)cc2F)c(Cl)nc2ncnn12)C(F)(F)F | 0.88 | 1.3 | 3.65 | 1.31 | – | – | –
3 | C[C@H](Nc1c(-c2c(F)cc(OCCCN(C)C)cc2F)c(Cl)nc2ncnn12)C1(C)N=N1 | 0.78 | 6.7 | 0.28 | 0.69 | – | – | –
4 | [N-]=[N+]=Nc1c(-c2c(F)cc(F)cc2F)c(Cl)nc2ncnn12 | – | – | – | – | inactive | inactive | –
5 | C[C@H](Nc1c(-c2c(F)cc(F)cc2F)c(N=[N+]=[N-])nc2ncnn12)C(F)(F)F | – | – | – | – | inactive | inactive | –
6 | CN(C)CCCOc1cc(F)c(-c2c(Cl)nc3ncnn3c2NCC2(C)N=N2)c(F)c1 | 0.19 | 10.5 | 0.29 | 0.36 | – | – | Dose-dependent effect
7 | C[C@H](Nc1c(-c2c(F)cc(F)cc2F)c(Cl)nc2ncnn12)C1(C)N=N1 | 0.94 | – | 1.85 | – | – | – | –
8 | CO[C@@H]1C[C@H]2CC[C@@H](C1)N2c1c(-c2c(F)cc(F)cc2F)c(Cl)nc2ncnn12 | 1.38 | 3.65 | 7.43 | 1.12 | – | – | –
9 | C[C@H](Nc1c(-c2c(F)cc(OCCCN(C)C)cc2F)c(Cl)nc2ncnn12)C(F)(F)F | 0.14 | 5.83 | 0.3 | 0.29 | – | – | –
10 | CNCCCOc1cc(F)c(-c2c(Cl)nc3ncnn3c2N[C@@H](C)C(F)(F)F)c(F)c1 | 0.14 | 7.07 | 0.1 | 0.51 | – | – | –
11 | C[C@@H](Nc1c(-c2c(F)cc(F)cc2F)c(Cl)nc2ncnn12)C1(C)N=N1 | 0.89 | 1.42 | 4.28 | 0.92 | – | – | –
12 | C[C@@H](Nc1c(-c2c(F)cc(OCCCN(C)C)cc2F)c(Cl)nc2ncnn12)C1(C)N=N1 | 1.01 | 21.7 | 0.93 | 0.73 | – | – | Dose-dependent effect
